# Source: PubChem BioAssay (Johns Hopkins Ion Channel Center)
# TRPC4 inh: inhibitors of mouse TRPC4 channel | Q9QUQ5 | AID 2247 | 300,000 tested, 0.39% active | HEK293 TRPC4beta/mu-opioid, DAMGO-evoked Fluo4 calcium flux; hits give low values | B-score at 10 µM;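 active = B-score over 3 SD under the library average, no early fluorescence shift, positive overall ratio signal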
# Target sequence (Q9QUQ5 whole entry, looked up): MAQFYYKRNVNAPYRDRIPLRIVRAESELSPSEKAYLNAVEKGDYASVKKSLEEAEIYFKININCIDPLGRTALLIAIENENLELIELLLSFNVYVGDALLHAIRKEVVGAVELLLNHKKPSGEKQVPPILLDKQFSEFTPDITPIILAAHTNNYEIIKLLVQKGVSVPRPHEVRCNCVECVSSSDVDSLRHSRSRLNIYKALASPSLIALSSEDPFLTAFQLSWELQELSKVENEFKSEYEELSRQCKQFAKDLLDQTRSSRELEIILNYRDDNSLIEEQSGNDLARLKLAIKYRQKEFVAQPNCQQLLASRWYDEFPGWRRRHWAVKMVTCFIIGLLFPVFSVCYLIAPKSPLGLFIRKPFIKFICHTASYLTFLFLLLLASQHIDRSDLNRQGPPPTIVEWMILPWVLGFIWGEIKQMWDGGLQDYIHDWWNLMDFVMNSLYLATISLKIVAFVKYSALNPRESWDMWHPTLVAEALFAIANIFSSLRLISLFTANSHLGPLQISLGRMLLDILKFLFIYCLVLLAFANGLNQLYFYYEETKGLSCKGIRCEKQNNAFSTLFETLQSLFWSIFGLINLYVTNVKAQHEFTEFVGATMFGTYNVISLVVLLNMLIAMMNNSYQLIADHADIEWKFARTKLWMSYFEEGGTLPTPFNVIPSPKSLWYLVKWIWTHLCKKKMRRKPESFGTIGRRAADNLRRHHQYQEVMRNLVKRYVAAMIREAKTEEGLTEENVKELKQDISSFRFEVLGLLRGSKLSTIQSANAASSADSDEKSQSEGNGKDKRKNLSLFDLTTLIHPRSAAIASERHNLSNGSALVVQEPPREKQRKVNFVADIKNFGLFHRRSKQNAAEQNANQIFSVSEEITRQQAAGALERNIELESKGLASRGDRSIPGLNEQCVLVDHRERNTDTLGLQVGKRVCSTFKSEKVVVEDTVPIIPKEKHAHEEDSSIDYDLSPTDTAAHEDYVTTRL
#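 Assay system – HEK293 line stably carrying TRPC4beta and mu-opioid receptor · Doses – single dose · Detection – Fluo4 calcium-dye fluorescence, kinetic read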
# TRPC6 inh: mouse TRPC6 channel inhibition | Q61143 | HEK293-TRPC6, membrane potential dye, ACh-evoked depolarization; hits give low values | B-score at 10 µM | 310,000 tested, 1.1% active | AID 2553;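 active = B-score under library mean minus 3 SD, initial fluorescence not abnormally high, positive integrated signal ratio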;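 note: B-score derived from integrated fluorescence ratio over the kinetic read; more negative B-score means stronger inhibition of depolarization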
# TRPC4 agonist: opens the mouse TRPC4 cation channel. Q9QUQ5. HEK293 TRPC4beta/mu-opioid, Fluo4 calcium fluorescence; hits give high values. B-score at 10 µM. 310,000 tested, 0.49% active;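 active = B-score above 5 SD of library B-scores, and initial fluorescence ratio not above library mean plus 5 SD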;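 note: positive B-score marks a calcium rise read as TRPC4 activation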
#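 System: HEK293 cells stably co-expressing mouse TRPC4beta and mu-opioid receptor; Schedule: Fluo4 dye loading 45 min at room temperature, 110 s recording; Detection: Fluo4 fluorescence, kinetic; Evaluation: B-scored integrated calcium fluorescence ratio; Controls: buffer (low) and maximal DAMGO (high).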
# TRPC4 PAM: allosterically enhances the mouse TRPC4 cation channel. HEK293 TRPC4beta/mu-opioid, DAMGO EC20, Fluo-4 Ca2+ flux; hits give high values. 310,000 tested, 0.42% active. Q9QUQ5. B-score at 10 µM;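 active = B-score of calcium response area above 5 SD of library B-scores, with initial fluorescence ratio within 5 SD of library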;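 note: B-score of integrated fluorescence ratio over time as area under calcium response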
# TRPC6 act: activates the mouse TRPC6 cation channel | Q61143 | HEK293-TRPC6 membrane potential dye fluorescence; hits give high values | B-score at 10 µM | 310,000 tested, 0.13% active | AID 2550;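 active = B-score of the integrated fluorescence ratio above library mean plus 3 SD, and starting fluorescence ratio within library mean plus 5 SD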;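 note: higher score means more depolarization so channel activation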
# Kir21 inh: Kir2.1 (mouse) channel inhibition. P35561. HEK293-Kir2.1, FluxOR thallium flux fluorescence; hits give low values. B-score at 10 µM. 310,000 tested, 0.85% active. AID 1672;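 active = fluorescence ratio B-score at or below minus 3 SD of library scores, with starting-brightness B-score within 2 SD, cut at about -4.2 in these data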;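 note: channel flux triggered by added potassium and thallium sulfate stimulus; B-score of peak minus minimum fluorescence over baseline after thallium stimulus; more negative B-score means stronger Kir2.1 block with less thallium influx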
# TRPC4 sel inh 2: second check of whether TRPC6 inhibitors also affect mouse TRPC4. shares compounds with TRPC6 inh. HEK293 TRPC4/MOR, membrane potential dye fluorescence; channel activated by saturating DAMGO dose. inhibition, % at 10 µM. 920 tested, 42% active;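 active = compounds whose fluorescence signal differed from control wells by over 3 SD, either direction, in both duplicate plates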
# TRPC4 spec: tests whether TRPC6 inhibitors also affect mouse TRPC4; AID 2777; HEK293 TRPC4/mu-opioid, membrane potential fluorescence; shares compounds with TRPC6 inh; 920 tested, 61% active; activity change, negative = inhibition, % at 10 µM;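 active = rise or fall in signal beyond 3 SD of buffer-only wells in both replicate plates, either sign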;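 note: integrated kinetic ratio of fluorescence range over baseline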
# HEK293 MPD ctr 2-1: second check of TRPC6 inhibitor effects in parental HEK293 cells; shares compounds with TRPC6 inh; parental HEK293 membrane potential dye fluorescence; maximal acetylcholine challenge after compound addition; signal change vs control, % at 10 µM; 920 tested, 31% active;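 active = membrane potential signal moving either way by over 3 SD of the maximum-effect control, in both duplicate plates, meaning non-specific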
# HEK293 MPD ctr-1: checks TRPC6 inhibitor effects in parental HEK293 cells. shares compounds with TRPC6 inh. parental HEK293 membrane potential dye fluorescence. membrane potential signal change, % at 10 µM. 920 tested, 60% active. AID 2780;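 active = membrane potential signal shifting up or down by more than 3 SD of buffer-only wells, on both duplicate plates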
# HEK293 MPD ctr-2: checks TRPC6 modulator effects in parental HEK293 cells. shares compounds with TRPC6 inh. membrane potential dye fluorescence. membrane potential signal change, % at 10 µM. 2,400 tested, 51% active. AID 488924;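 active = membrane potential signal moves up or down beyond 5 SD from buffer-only wells, on both duplicate plates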
# HEK293 MPD ctr 2-2: second check of TRPC6 modulator effects in parental HEK293 cells | 2,400 tested, 14% active | shares compounds with TRPC6 inh | membrane potential dye fluorescence; after compound, maximal acetylcholine stimulation | inhibition, % at 10 µM;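 active = membrane potential signal drops by more than 5 SD from the mean control signal, in both duplicate plates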;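 note: plate controls were acetylcholine ECmax control wells for no effect and buffer only wells for full effect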
# TRPC4 ctr mod: tests whether TRPC6 modulators also affect mouse TRPC4. shares compounds with TRPC6 inh. HEK293 TRPC4/mu-opioid, membrane potential fluorescence. percent change from control (negative = decrease, positive = increase), % at 10 µM. 2,400 tested, 69% active;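 active = membrane potential signal moved up or down beyond 5 SD of buffer control wells, in both duplicate plates, actives on both sides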;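 note: plate controls were assay buffer wells for no effect and DAMGO maximal-effect wells for full effect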
# TRPC4/MOR inh 2: second check of whether TRPC6 modulators also affect mouse TRPC4 | shares compounds with TRPC6 inh | HEK293 TRPC4/mu-opioid, membrane potential dye fluorescence; stimulated with maximal-effect DAMGO | inhibition, % at 10 µM | 2,400 tested, 55% active;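 active = drop in membrane potential signal beyond 5 SD of the control wells in both duplicate plates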;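 note: TRPC4 counter screen for TRPC6 hits run under conditions tuned for TRPC6 not TRPC4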
# TRPC6 inh conf: confirmation of mouse TRPC6 inhibitors; AID 488960; inhibition, % at 10 µM; 3,300 tested, 43% active; HEK293-TRPC6, membrane potential dye, ACh-evoked depolarization; shares compounds with TRPC6 inh;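 active = fluorescence ratio falls more than 5 SD below the full-stimulation control mean, in both duplicate runs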;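 note: integrated fluorescence ratio of peak minus minimum over baseline after agonist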
# TRPC6 act conf: mouse TRPC6 activator confirmation; shares compounds with TRPC6 inh; HEK293-TRPC6 membrane potential dye fluorescence, FDSS; activation, % at 10 µM; 2,800 tested, 11% active;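 active = ratio signal rise beyond 5 SD above unstimulated control wells' mean, seen in both duplicate runs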;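 note: plate controls were buffer EC0 wells for no effect and acetylcholine ECmax response for full effect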
# * hit, by the source's call; i = inactive; x = no result given. This is a sample that favours compounds with a hit; in the whole collection about 3% have one here.
SMILES,TRPC4 inh,TRPC6 inh,TRPC4 agonist,TRPC4 PAM,TRPC6 act,Kir21 inh,HEK293 MPD ctr-2,HEK293 MPD ctr 2-2,TRPC4 ctr mod,TRPC4/MOR inh 2,TRPC6 inh conf,TRPC6 act conf,others
Cc1cc(C)nc(/N=C(\N)Nc2cc([N+](=O)[O-])ccc2C)n1,i,-7.1*,i,i,i,-1.5,-166%*,i,-28%*,48%*,58%*,i,
Cc1cc2[nH]c(=O)c(=O)[nH]c2cc1S(=O)(=O)Nc1cccc(C)c1C,i,i,i,i,i,0.55,x,x,x,x,x,x,
O=C(Nc1ccncc1)C1CCN(S(=O)(=O)c2ccccc2C(F)(F)F)CC1,i,i,i,i,i,0.75,x,x,x,x,x,x,
CN(C)S(=O)(=O)c1ccc(-c2csc(N/N=C/c3ccc(O)cc3)n2)cc1,i,i,i,i,i,1.4,x,x,x,x,x,x,
CCNc1nc(N2CCCCC2)nc(-n2nnc(C(=O)OCC)c2C)n1,i,i,i,i,12*,1.7,i,i,112%*,80%*,i,68%*,
COc1ccc2sc(N(CCCN(C)C)C(=O)c3ccc(S(=O)(=O)N4CCCC4)cc3)nc2c1,i,i,i,i,i,2,x,x,x,x,x,x,
Cc1ccc(C(=O)Nc2cccc(C(=O)N/N=C/c3ccc(F)cc3)c2)cc1,i,-6*,i,i,i,0.17,i,i,i,i,i,i,
O=C(Nc1c2c(nn1-c1ccc(F)cc1)CSC2)c1ccc(S(=O)(=O)N2CCOCC2)cc1,i,-5.6*,i,i,i,-2.2,i,i,i,i,i,i,
Cc1ccccc1OCC(=O)NCCS(=O)(=O)N1CCN(c2ccc(F)cc2)CC1,i,-10*,i,i,i,0.4,x,x,x,x,95%*,x,TRPC4 sel inh 2=i;TRPC4 spec=i;HEK293 MPD ctr 2-1=i;HEK293 MPD ctr-1=i
Cc1nnc(NC(=O)c2ccc(Br)o2)s1,i,i,i,i,i,-1.4,x,x,x,x,x,x,
CCN(CC)S(=O)(=O)c1cc(NC(=O)C(C)OC(=O)c2[nH]c(C)c(C(C)=O)c2C)ccc1C (stereo not drawn),i,i,i,i,i,-1,x,x,x,x,x,x,
COc1cccc(NC(=O)N(C2CCCCC2)C(C)c2cccs2)c1 (stereo not drawn),i,i,i,i,i,-0.81,x,x,x,x,x,x,
Oc1ccc(/C=N/N=C/c2ccc(O)c(O)c2)cc1O,i,i,i,i,i,-0.88,x,x,x,x,x,x,
CCCCCNc1nc(NCCCO)c(C#N)c2c1CN(C)CC2,i,-5.6*,i,i,i,0.79,-100%*,i,-27%*,i,i,i,
C(#Cc1ccccc1)C[N+]1(CC#Cc2cccc3ccccc23)CCOCC1,i,-5*,i,i,i,-0.54,-78%*,i,-16%*,i,i,i,
CCN(CC)CC(=O)Nc1cc(N(C)C)nc2ccccc12,i,-7.5*,i,i,i,-0.51,x,x,x,x,68%*,i,TRPC4 sel inh 2=70%*;TRPC4 spec=-25%*;HEK293 MPD ctr 2-1=3.0%*;HEK293 MPD ctr-1=-474%*
COc1ccc(S(=O)(=O)N2CCc3ccccc32)cc1C(=O)O,i,i,i,i,i,-0.18,x,x,x,x,x,x,
CC(C)c1ccc(S(=O)(=O)/N=C2\C=C(NS(=O)(=O)c3ccccc3)C(=O)c3ccccc32)cc1,-13*,-5.3*,i,i,i,-3,-170%*,64%*,-30%*,80%*,68%*,i,
Cc1ccc(N=Nc2c(=O)[nH]n3c(C)cc(C)nc23)cc1,i,-6.1*,i,14*,i,1.8,-134%*,i,-14%*,i,41%*,i,
CC(=O)Nc1nnc(SCC(=O)Nc2nc(C)cs2)s1,i,i,i,i,i,-0.82,x,x,x,x,x,x,
CC(=O)N/C(=C\c1ccccc1)C(=O)OCC(=O)Nc1cc(S(=O)(=O)N(C)C)ccc1C,i,i,i,i,i,0.9,x,x,x,x,x,x,
Cc1onc(-c2ccccc2)c1C(=O)NNC(=S)NC(=O)c1ccc(Cl)cc1Cl,i,-5.8*,375*,i,i,-0.41,96%*,i,36%*,36%*,i,x,
CCCCN(C)CCCNC(=O)c1cn(CC)c2ccc(S(=O)(=O)N3CCc4ccccc4C3)cc2c1=O,i,-6.9*,i,i,i,-2,x,x,x,x,i,i,TRPC4 sel inh 2=52%*;TRPC4 spec=-18%*;HEK293 MPD ctr 2-1=i;HEK293 MPD ctr-1=-160%*
COCCCn1c(=N)c(C(=O)NCC2CCCO2)cc2c(=O)n3ccccc3nc21 (stereo not drawn),i,i,i,i,i,-0.1,x,x,x,x,x,x,
Cc1cc(C)n(-c2nc(NCCN(C)C)c3c4c(sc3n2)COC(C)(C)C4)n1,i,-5.4*,i,i,i,-1.1,i,i,-13%*,44%*,i,i,
CN1Cc2c(N3CCOCC3)nc3sc(C#N)c(N)c3c2CC1(C)C,i,i,i,i,i,0.25,x,x,x,x,x,x,
CCn1c2c(c(=N)c3c1CCC3)CCCC2,i,-5.3*,i,i,i,-1,-284%*,i,-48%*,31%*,i,i,
